The target in data set [1] is T1, Voltage-gated inwardly rectifying potassium channel KCNH2 (Homo sapiens, UniProt Q12809). Kind of data set: Inhibition of human ERG at 30 uM by manual patch clamp assay.
For data set [2], the target named is T1, Voltage-gated inwardly rectifying potassium channel KCNH2. In words: Inhibition of human ERG by automated patch clamp assay. (In general: The patch-clamp technique gives a direct electrical read-out from membranes.)
Data set [3] concerns Rattus norvegicus. Kind of data set: Dose normalized Cmax in Sprague-Dawley rat at 1 mg/kg, iv and 3 mg/kg, po administered as cassette dosing. The format is ADME, organism-based. The following applies: in vivo. The method in brief:
(§1)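 Cassette dosing in Sprague Dawley rats: iv 1 mg/kg in NMP/PEG200 (3:7) and po 3 mg/kg in CMC/water/Tween (0.5:99:0.5). Dose-normalized values are marked as such.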

Data set [4] is described as follows: Ratio of drug level in kidney to blood in rat at 1 mg/kg, iv. The format is ADME, organism-based. The method in brief: (§2)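 Rats received a single 1 mg/kg iv dose. Compound levels were then measured in blood, liver and kidney and expressed as ng/g of matrix. The ratio is tissue level over blood level.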
For another data set, the system named is Liver. Kind of data set: Drug level in rat liver at 1 mg/kg, iv. The format is ADME, organism-based. The following applies: in vivo. In outline: (§3)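 Rats received a single iv dose of 1 mg/kg. Compound concentrations were measured in blood, liver and kidney and expressed as ng/g.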
Data set [5] in a line: Ratio of drug level in liver to blood in rat at 1 mg/kg, iv. The format is ADME, organism-based. The method in brief: as §2
The subject of the next data set is Kidney. Kind of data set: Drug level in rat kidney at 1 mg/kg, iv. The format is ADME, organism-based. The following applies: in vivo. The method in brief: as §3
The next data set relates to Blood. Kind of data set: Drug level in rat blood at 1 mg/kg, iv. The format is ADME, organism-based. The note with it: in vivo. In outline:
as §3

Data set [6] concerns Rattus norvegicus. Kind of data set: Dose normalized AUC in Sprague-Dawley rat at 3 mg/kg, po administered as cassette dosing. The note with it: in vivo. The format is ADME, organism-based. In outline:
as §1

Data set [7] is described as follows: Mean residence time in Sprague-Dawley rat at 1 mg/kg, iv and 3 mg/kg, po administered as cassette dosing. The format is ADME, organism-based. The note with it: in vivo. In outline: as §1
A short description of data set [8]: Oral bioavailability in Sprague-Dawley rat at 3 mg/kg administered as cassette dosing. The following applies: in vivo. The format is ADME, organism-based. The method in brief:
as §1

In data set [9] the target is T2, Tyrosine-protein kinase SYK (Homo sapiens, UniProt P43405). In words: Inhibition of Syk in anti-CD32 stimulated CD14+ human monocytes in presence of 90% human blood assessed as phospho-SLP76 level preincubated for 30 mins followed by anti-CD32 stimulation measured after 5 mins by flow cytometric analysis. A general note: A flow cytometer gives signals particle by particle.

Data set [10] concerns the target T2, Tyrosine-protein kinase SYK. Kind of data set: Inhibition of Syk in anti-igM stimulated human Ramos B cells assessed as phospho-BLNK level preincubated for 30 mins followed by anti-IgM stimulation measured after 15 mins by flow cytometric analysis. The format is cell-based.
Data set [11] concerns Liver microsome. Kind of data set: Drug metabolism in human liver microsomes assessed as pyrazole N-demethylation. The format is ADME.
For data set [12], the system named is Liver microsome. Kind of data set: Drug metabolism in rat liver microsomes assessed as lactam hydroxylation. The format is ADME.
The target of a further data set is T3, Aurora kinase A (Homo sapiens, UniProt O14965).
T3 sequence (O14965 whole entry): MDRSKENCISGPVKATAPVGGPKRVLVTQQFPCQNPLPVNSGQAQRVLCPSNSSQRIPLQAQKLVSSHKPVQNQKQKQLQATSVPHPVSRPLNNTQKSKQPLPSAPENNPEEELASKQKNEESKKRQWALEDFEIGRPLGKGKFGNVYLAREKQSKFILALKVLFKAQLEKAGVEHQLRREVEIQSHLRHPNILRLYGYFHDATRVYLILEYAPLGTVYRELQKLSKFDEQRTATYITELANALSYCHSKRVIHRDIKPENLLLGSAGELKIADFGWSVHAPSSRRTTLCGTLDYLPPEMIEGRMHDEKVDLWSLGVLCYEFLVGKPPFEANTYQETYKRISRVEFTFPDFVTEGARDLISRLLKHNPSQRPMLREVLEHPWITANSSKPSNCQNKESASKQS
Kind of data set: Inhibition of aurora A kinase (unknown origin) by enzymatic assay.

A short description of data set [13]: Volume of distribution at steady state in Sprague-Dawley rat at 1 mg/kg, iv and 3 mg/kg, po administered as cassette dosing. The format is ADME, organism-based. The note with it: in vivo, read-out: Vdss. In outline:
as §1

Data set [14] deals with Liver microsome. In words: Drug metabolism in human liver microsomes assessed as lactam hydroxylation. The format is ADME. Background: Microsomes from liver hold many membrane-bound enzymes, among them those of drug oxidation.
The test system of data set [15] is Liver microsome. Kind of data set: Drug metabolism in rat liver microsomes assessed as pyrazole hydroxylation. The format is ADME.
A short description of data set [16]: Clearance in Sprague-Dawley rat at 1 mg/kg, iv and 3 mg/kg, po administered as cassette dosing. The format is ADME, organism-based. The following applies: in vivo. The method in brief: as §1
Data set [17] concerns Liver microsome. Kind of data set: Drug metabolism in rat liver microsomes assessed as pyrazole N-demethylation. The format is ADME.
The subject of data set [18] is Liver microsome. Kind of data set: Drug metabolism in human liver microsomes assessed as pyrazole hydroxylation. The format is ADME.
The target in data set [19] is T2, Tyrosine-protein kinase SYK.
A short description of data set [20]: Solubility in pH 6.8 solution. The format is physicochemical.
Data set [21] in a line: Half life in rat liver microsomes. The format is ADME.
Data set [22] in a line: Protein binding in human. The note with it: plasma, read-out: PB (converted). The format is ADME, organism-based.

pIC50: −log10 of the molar value.

T1 sequence (Q12809 whole entry): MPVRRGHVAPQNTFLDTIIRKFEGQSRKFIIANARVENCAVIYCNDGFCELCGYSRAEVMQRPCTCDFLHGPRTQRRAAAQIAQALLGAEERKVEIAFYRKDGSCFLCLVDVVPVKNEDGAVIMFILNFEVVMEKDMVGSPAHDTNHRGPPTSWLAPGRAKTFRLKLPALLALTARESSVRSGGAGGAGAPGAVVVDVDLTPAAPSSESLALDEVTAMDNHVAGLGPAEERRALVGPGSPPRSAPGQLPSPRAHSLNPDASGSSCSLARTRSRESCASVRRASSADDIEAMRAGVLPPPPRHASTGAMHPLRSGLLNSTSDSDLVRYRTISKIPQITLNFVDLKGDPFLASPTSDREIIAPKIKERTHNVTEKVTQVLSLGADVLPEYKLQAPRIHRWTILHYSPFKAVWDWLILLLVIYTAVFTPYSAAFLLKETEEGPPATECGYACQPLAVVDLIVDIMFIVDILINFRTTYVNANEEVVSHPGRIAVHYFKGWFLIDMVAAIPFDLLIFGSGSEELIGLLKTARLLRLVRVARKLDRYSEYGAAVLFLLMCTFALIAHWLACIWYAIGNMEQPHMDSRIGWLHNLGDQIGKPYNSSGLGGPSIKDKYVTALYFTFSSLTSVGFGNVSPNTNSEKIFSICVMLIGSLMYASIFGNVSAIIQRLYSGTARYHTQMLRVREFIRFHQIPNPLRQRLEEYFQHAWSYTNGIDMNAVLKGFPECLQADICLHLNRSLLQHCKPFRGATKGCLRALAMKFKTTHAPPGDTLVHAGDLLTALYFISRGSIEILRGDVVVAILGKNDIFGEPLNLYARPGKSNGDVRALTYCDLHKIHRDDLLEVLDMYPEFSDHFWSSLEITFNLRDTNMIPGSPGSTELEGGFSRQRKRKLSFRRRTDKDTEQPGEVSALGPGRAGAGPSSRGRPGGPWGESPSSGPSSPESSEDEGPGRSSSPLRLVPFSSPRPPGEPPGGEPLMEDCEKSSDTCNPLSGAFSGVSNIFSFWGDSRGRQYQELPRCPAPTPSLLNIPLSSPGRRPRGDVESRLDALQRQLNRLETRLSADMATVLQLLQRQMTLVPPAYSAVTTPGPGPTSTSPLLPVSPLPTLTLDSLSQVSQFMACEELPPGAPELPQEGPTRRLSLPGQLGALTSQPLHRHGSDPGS

In the case of `NC(=O)c1nnc(N[C@@H]2CCCC[C@@H]2N)nc1Nc1cccc2cc[nH]c12`, the “inhibition (INH)” value in [1] is on record as “Not Active”. In addition, the negative logarithm of the IC50 (pIC50) (commonly −log10 of the IC50, conventionally taken in molar units) in data set [2] is 4.55. Also, the Cmax/dose in the data set with Rattus norvegicus [3] was 80 nM. Besides, the Kp in data set [4] and in [5] was 100 in each case. The Drug uptake is 9175 ng/g in the data set on Liver, 3866 ng/g in the data set on Kidney and 41 ng/g in the data set on Blood.
As to `COc1ccc(-c2cc3ncsc3c(O[C@H](C)[C@H]3CNC(=O)C3)n2)cc1OC`, the AUC/dose in the data set on Rattus norvegicus [6] is given as 858 nM.hr/(mg/kg). Further, the Cmax/dose with Rattus norvegicus [3] was found to be 178 nM. The MRT (in general, a mean duration of stay, worked out from the concentration-time curve) in [7] is 24 min. Moreover, the bioavailability (commonly the share of a dose that reaches the circulation, judged against a reference dose that is usually intravenous) in data set [8] is 35%. Besides, the pIC50 in data set [9] was 6.29; in data set [10], 6.88; against Aurora kinase A it was not below 7.00; in data set [19] it was 8.30. Besides, the Drug metabolism entry with Liver microsome [11], in the data set on Liver microsome [12], in the data set with Liver microsome [14], in the data set on Liver microsome [15], in the data set with Liver microsome [17] and in the data set with Liver microsome [18] was “metabolite_detected” throughout. Moreover, in [13], the Vd amounted to 1.2 L/kg. The clearance in [16] was determined as 53 mL/min/kg.
Regarding `C[C@@H](Oc1cc(-c2cnn(C)c2)cc2nscc12)[C@H]1CNC(=O)O1`, in the data set with Rattus norvegicus [3], the Cmax/dose is reported as 477 nM. Besides, the MRT in data set [7] is 120 min. The same compound displayed a bioavailability in data set [8] of 100%. Moreover, the Drug metabolism result in the data set with Liver microsome [11], with Liver microsome [12], with Liver microsome [14], in the data set with Liver microsome [15], in the data set with Liver microsome [17] and in the data set with Liver microsome [18] was “metabolite_detected” in each case. Besides, the pIC50 at Aurora kinase A is not below 7.00. In [13], the Vd was 1.5 L/kg. In data set [16], this compound returned a clearance of 12 mL/min/kg.
The compound `C[C@@H](Oc1cc(-c2cnn(C(F)F)c2)cc2nscc12)[C@H]1CNC(=O)C1` returned a Cmax/dose with Rattus norvegicus [3] of 263 nM. The MRT in data set [7] stood at 156 min. In addition, the pIC50 in data set [9] is 5.99; in data set [10] it was 6.47; in [19], 7.24.
For `C[C@@H](Oc1cc(-c2cnn(C)c2)cc2ncsc12)[C@H]1CNC(=O)C1`, the pIC50 in [9] was 6.73; in [10], 7.05; in data set [19], 7.48.
`C[C@@H](Oc1cc(-c2cnn(C(F)F)c2)cc2nscc12)[C@H]1CNC(=O)O1` yielded a Cmax/dose with Rattus norvegicus [3] of 614 nM. Further, the mean residence time MRT in [7] is 168 min. In addition, the negative logarithm of the IC50 (pIC50) in data set [9] is 6.71; in [10], 6.48; in data set [19], 7.80.
On to `C[C@@H](Oc1nc(-c2cnn(C)c2)cc2nscc12)[C@H]1CNC(=O)C1`, for which the AUC/dose in the data set with Rattus norvegicus [6] was 577 nM.hr/(mg/kg). Also, the Cmax/dose in the data set on Rattus norvegicus [3] came to 109 nM. For the same compound, in data set [7], the mean residence time (MRT) worked out at 30 min. Further, the solubility (usually how much of the substance goes into solution per volume) in data set [20] was more than 1000 µM. The same compound yielded a bioavailability in data set [8] of 27%. The negative-log IC50 (pIC50) in [9] is 6.54; in data set [10] it was 6.61; against Aurora kinase A, 6.10; in [19], 7.40. For the same compound, the Drug metabolism entry in the data set with Liver microsome [11], in the data set with Liver microsome [12], in the data set on Liver microsome [14], with Liver microsome [15], in the data set with Liver microsome [17] and with Liver microsome [18] was “metabolite_detected” throughout. In addition, the Vd in [13] was 2.4 L/kg. In addition, the half-life (usually the time needed for the level to fall by half in the phase considered) in [21] worked out at 34 min. Also, in data set [16], the clearance was 86 mL/min/kg. Further, the fraction unbound in data set [22] is 0.2.
`C[C@@H](Oc1cc(-c2cnn(C)c2)cc2nscc12)[C@H]1CNC(=O)C1`: the AUC/dose in the data set on Rattus norvegicus [6] was 1056 nM.hr/(mg/kg). This compound came in with a Cmax/dose in the data set on Rattus norvegicus [3] of 94 nM. In data set [7], this compound yielded a mean residence time MRT of 54 min. This compound also displayed a solubility in data set [20] of more than 1000 µM. The bioavailability in data set [8] worked out at 30%. The negative logarithm of the IC50 (pIC50) in [9] is 6.53; in data set [10], 6.79; against Aurora kinase A, 6.24; in [19], 7.34. Moreover, the Drug metabolism result with Liver microsome [11], with Liver microsome [12], with Liver microsome [14], in the data set on Liver microsome [15], with Liver microsome [17] and in the data set with Liver microsome [18] was “metabolite_detected” throughout. For the same compound, the Vd in [13] came out at 2.4 L/kg. This compound also displayed a half-life in data set [21] of 34 min. The same compound gave a clearance in data set [16] of 45 mL/min/kg. The fraction unbound in [22] was 0.2.
As for `CN(C)c1ccc(-c2cc3ncccc3c(NCCCN)n2)cc1`, the Drug metabolism entry in the data set on Liver microsome [11], with Liver microsome [12], in the data set on Liver microsome [14], in the data set on Liver microsome [15], with Liver microsome [17] and in the data set on Liver microsome [18] was “metabolite_detected” in each case.
Consider `C[C@@H](Oc1nc(-c2cnn(C)c2)cc2ncsc12)[C@H]1CNC(=O)C1`, for which the Cmax/dose in the data set on Rattus norvegicus [3] is recorded as 103 nM. Besides, the MRT in data set [7] came out at 42 min. In addition, the negative logarithm of the IC50 (pIC50) in data set [9] is 6.27; in data set [10] it was 6.55; in data set [19], 7.59.
In the same order, the values of `C[C@@H](Oc1cc(-c2cnn(C(F)F)c2)cc2ncsc12)[C@H]1CNC(=O)O1` are 803 nM, 282 min, 6.64, 6.97 and 8.05.

The record behind these values is ChEMBL document CHEMBL3621151, “Orally bioavailable Syk inhibitors with activity in a rat PK/PD model” (Bioorg Med Chem Lett, 2015).
